Each structure is given as a SMILES string. Converted amounts (≈) assume the structure as drawn.

As a reminder, the IC50 is the concentration at which inhibition is half-maximal.

Common to all, as to assay type: functional, Homo sapiens
A short description of test [1]: Inhibitory activity against Colchicine resistant parent primary liver carcinoma (PLC) cell line PLC/PRF/5. The method in brief: (§1)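 PLC/PRF/5 cells were precultured 24 h at 37 °C in 5% CO₂ in 96-well plates, then given colchicine at 0.5 μg/mL. Test compounds were added in dilutions of 10⁻²–10⁻⁶ μg/mL and incubated 72 h at 37 °C in 5% CO₂. Survival was read by MTT. IC50 is the μg/mL giving 50% growth inhibition of the colchicine-resistant cells.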

Test [2] in a line: Inhibitory activity against the primary liver carcinoma (PLC) cell line PLC/PRF/5.
Test [3] can be described thus: Inhibitory activity against colchicine resistant parent primary liver carcinoma (PLC) cell line PLC/PRF/5. The procedure, abridged: as §1

Consider `C[C@]12CCC3C(CC[C@@H]4CC(=O)CC[C@]34C)C1=CC[C@@H]2c1ccc(=O)oc1` (stereo partly specified), for which the IC50 came to 7.8 µg/mL (≈ 21.3 µM) in test [1] and 4.9 µg/mL (≈ 13.4 µM) in test [2].

Turning to `CCOC(=O)C/C=C(\C=O)C1[C@@H](O)C(=O)[C@H]2[C@@H]3CC[C@@H]4C[C@@H](OC(C)=O)CC[C@]4(C)[C@H]3CC[C@]12C` (stereo partly specified), the IC50 in test [2] came to 22 µg/mL (≈ 45 µM); in test [3] it was 33 µg/mL (≈ 67.5 µM).

As for `CC(=O)O[C@H]1[C@H]2O[C@]23[C@@H]2CC[C@@H]4C[C@@H](OC(=O)c5cc([N+](=O)[O-])cc([N+](=O)[O-])c5)CC[C@]4(C)[C@H]2CC[C@]3(C)[C@H]1c1ccc(=O)oc1`, the IC50 in test [2] is 0.78 µg/mL (≈ 1.23 µM); in test [3], 9.6 µg/mL (≈ 15.1 µM).

The record behind these values is ChEMBL document CHEMBL1135672, “QSAR evaluation of the Ch'an Su and related bufadienolides against the colchicine-resistant primary liver carcinoma cell line PLC/PRF/5(1)” (J Med Chem, 2002).
